Data as given in ChEMBL document CHEMBL3865832, “Rhizovarins A-F, Indole-Diterpenes from the Mangrove-Derived Endophytic Fungus Mucor irregularis QEN-189” (J Nat Prod, 2016).
Where a name gives a salt, the structure may show the parent alone.

Columns and labels:
[1] = Cytotoxicity against human A549 cells after 48 hrs by SRB assay; type: functional, cell-based; details: A549, 48 h
In short: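 A549 human lung adenocarcinoma cells; cytotoxicity read by sulforhodamine B (SRB) staining, with adriamycin as positive control.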

[2] = Cytotoxicity against human HL60 cells after 48 hrs by MTT assay; type: functional, cell-based; details: HL-60, 48 h
In short: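 HL-60 human leukemia cells; viability read by MTT reduction, with adriamycin as positive control.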

| Structure (SMILES) | IC50 [1] | IC50 [2] |
| --- | --- | --- |
| C=C1Cc2c(Cl)cc3[nH]c4c5c3c2[C@H]2[C@@H]1C[C@@H]2C(C)(C)O[C@H]5[C@@H]1CC[C@@]2(O)[C@@]35O[C@@H]3[C@@H](O)[C@@H](C(=C)C)O[C@H]5CC[C@]2(C)[C@@]41C [PENITREM F] | 8.2 µM | 3.3 µM |
| C=C(C)[C@@H]1CC=C2[C@H](CC[C@@]3(C)[C@@]2(O)CC[C@H]2Cc4c([nH]c5ccc6c(c45)[C@@H]4[C@@H](C(C)(C)O)C[C@@H]4C6(C)C)[C@@]23C)O1 | > 10 µM | > 10 µM |
| C=C(C)[C@H]1O[C@H]2CC[C@@]3(C)[C@@](O)(CC[C@H]4Cc5c([nH]c6ccccc56)[C@@]43C)[C@]23O[C@@H]3[C@H]1O | > 10 µM | > 10 µM |
| C=C(C)[C@H]1O[C@H]2CC[C@@]3(C)[C@@](O)(CC[C@H]4[C@@H]5OC(C)(C)[C@H]6C[C@@H]7C(=C)Cc8c(Cl)cc9[nH]c(c5c9c8[C@@]76O)[C@@]43C)[C@]23O[C@@H]3[C@H]1O | 8.4 µM | 7 µM |
| C=C(C)[C@H]1C[C@H](C(C)(C)O)[C@H]1c1cccc2c1C(=O)C[C@@H]1CC[C@@]3(O)C4=C[C@@H](O)[C@@H](C(=C)C)O[C@H]4CC[C@]3(C)[C@@]1(C)C(=O)N2 | > 10 µM | > 10 µM |
| C=C1Cc2ccc3[nH]c4c5c3c2[C@H]2[C@@H]1C[C@@H]2C(C)(C)O[C@H]5[C@@H]1CC[C@@]2(O)[C@@]35O[C@@H]3[C@@H](O)[C@@H](C(=C)C)O[C@H]5CC[C@]2(C)[C@@]41C [PENITREM B] | > 10 µM | > 10 µM |
| C=C1Cc2ccc3[nH]c4c(c3c2[C@H]2[C@@H]1C[C@@H]2C(C)(C)O)C[C@@H]1CC[C@@]2(O)C3=C[C@@H](O)[C@@H](C(=C)C)O[C@H]3CC[C@]2(C)[C@@]41C | > 10 µM | > 10 µM |
| C=C1Cc2c(Cl)cc3[nH]c4c5c3c2[C@H]2[C@@H]1C[C@@H]2C(C)(C)O[C@H]5[C@@H]1CC[C@@]2(O)C3=C[C@@H](O)[C@@H](C(=C)C)O[C@H]3CC[C@]2(C)[C@@]41C [PENITREM C] | 8 µM | 4.7 µM |
| C=C(C)[C@H]1O[C@H]2CC[C@@]3(C)[C@@](O)(CC[C@H]4Cc5c([nH]c6ccccc56)[C@@]43C)C2=C[C@H]1O | > 10 µM | > 10 µM |
| C=C1Cc2ccc3[nH]c4c(c3c2[C@H]2[C@@H]1C[C@@H]2C(C)(C)O)[C@@H](OC)[C@@H]1CC[C@@]2(O)[C@@]35O[C@@H]3[C@@H](O)[C@@H](C(=C)C)O[C@H]5CC[C@]2(C)[C@@]41C | 9.2 µM | > 10 µM |
| C=C1Cc2ccc3[nH]c4c5c3c2[C@H]2[C@@H]1C[C@@H]2C(C)(C)O[C@H]5[C@@H]1CC[C@@]2(O)C3=C[C@@H](O)[C@@H](C(=C)C)O[C@H]3CC[C@]2(C)[C@@]41C | > 10 µM | > 10 µM |
| COc1cccc2c1C(=O)c1c(O)c3c(c(O)c1C2=O)C[C@@](O)(C(=O)CO)C[C@@H]3O[C@H]1C[C@H](N)[C@H](O)[C@H](C)O1 [DOXORUBICIN HYDROCHLORIDE] | 0.3 µM | 0.067 µM |
| C=C(C)[C@H]1O[C@H]2CC[C@@]3(C)[C@@](O)(CC[C@]4(O)O[C@@H]5OC(C)(C)[C@H]6C[C@@H]7C(=C)Cc8c(Cl)cc9[nH]c(c5c9c8[C@@]76O)[C@]34C)[C@]23O[C@@H]3[C@H]1O | 11.5 µM | 9.6 µM |
| C=C(C)[C@H]1O[C@H]2CC[C@@]3(C)[C@@](O)(CC[C@H]4[C@@H]5OC(C)(C)[C@H]6C[C@@H]7C(=C)Cc8ccc9[nH]c(c5c9c8[C@@]76O)[C@@]43C)[C@]23O[C@@H]3[C@H]1O | > 10 µM | > 10 µM |
| CC(=O)OC(C)(C)[C@H]1O[C@H]2CC[C@@]3(C)[C@@H](CC[C@H]4Cc5c([nH]c6ccccc56)[C@@]43C)C2=CC1=O | > 10 µM | > 10 µM |
| C=C(C)[C@H]1O[C@H]2CC[C@@]3(C)[C@@](O)(CC[C@]4(OC)O[C@@H]5OC(C)(C)[C@H]6C[C@@H]7C(=C)Cc8ccc9[nH]c(c5c9c8[C@@]76O)[C@@]43C)[C@]23O[C@@H]3[C@H]1O | > 10 µM | > 10 µM |
| C=C(C)[C@H]1O[C@H]2CC[C@@]3(C)[C@@](O)(CC[C@]4(OC)O[C@@H]5OC(C)(C)[C@H]6C[C@@H]7C(=C)Cc8c(Cl)cc9[nH]c(c5c9c8[C@@]76O)[C@@]43C)[C@]23O[C@@H]3[C@H]1O | 6.3 µM | 5 µM |
| CC(C)(O)[C@H]1O[C@H]2CC[C@@]3(C)[C@@H](CC[C@H]4Cc5c([nH]c6ccccc56)[C@@]43C)C2=C[C@H]1O | 4.6 µM | 2.6 µM |
